The values that follow come from ChEMBL document CHEMBL1629558, “Effect of electrical current on the activities of antimicrobial agents against Pseudomonas aeruginosa, Staphylococcus aureus, and Staphylococcus epidermidis biofilms” (2009).

≈ marks a conversion by molar mass, not a printed value.

What all share (type): functional
Experiment [1] has as its system Pseudomonas aeruginosa. The experiment is described as follows: Antimicrobial activity against Pseudomonas aeruginosa Xen 5 by broth microdilution method. Put shortly: (§1)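 Planktonic MICs determined by CLSI broth microdilution; strains (MRSA Xen 30, P. aeruginosa Xen 5) stored at −70°C.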
Experiment [2] has as its system Pseudomonas aeruginosa. The experiment is described as follows: Antimicrobial activity against Pseudomonas aeruginosa Xen 5 biofilm assessed as log10 CFU/cm'2 in bacterial count. Put shortly:
(§2)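 Biofilms grown on Teflon coupons in a CDC biofilm reactor (1 ml of 10^8 CFU/ml inoculum, 37°C shaking 18 h, then 18 h at room temperature). Coupons then sat 24 h at room temperature in flow chambers with fresh medium ± drug ± direct current via graphite electrodes. Biofilm removed by vortex plus 5 min sonication, plated on blood agar (37°C, 5% CO2, 48 h). Triplicate; mean log10 CFU/cm2.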

Experiment [3] relates to Pseudomonas aeruginosa. Kind of experiment: Antimicrobial activity against Pseudomonas aeruginosa Xen 5 biofilm assessed as log10 CFU/cm'2 in bacterial count in presence of 2000 microamperes of electric current by bioelectric effect assay. Put shortly: as §2
The test system of experiment [4] is Staphylococcus aureus. Kind of experiment: Antimicrobial activity against Staphylococcus aureus Xen 30 by broth microdilution method. Put shortly: as §1
Experiment [5] concerns Staphylococcus epidermidis. The experiment is described as follows: Antimicrobial activity against Staphylococcus epidermidis Xen 43 by broth microdilution method.
Experiment [6] concerns Staphylococcus aureus. Kind of experiment: Antimicrobial activity against Staphylococcus aureus Xen 30 biofilm assessed as log10 CFU/cm'2 in bacterial count. Put shortly: as §2
Experiment [7] deals with Staphylococcus aureus. The experiment is described as follows: Antimicrobial activity against Staphylococcus aureus Xen 30 biofilm assessed as log10 CFU/cm'2 in bacterial count in presence of 200 microamperes of electric current by bioelectric effect assay. Put shortly:
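MRSA Xen 30 biofilms grown on Teflon coupons (12.5 mm) in a CDC biofilm reactor seeded with 1 ml of 10^8 CFU/ml: 18 h 37°C with shaking, then 18 h room temperature. Coupons were exposed in flow chambers to fresh medium ± antimicrobial with direct current for 24 h at room temperature. Biofilm was dislodged by vortex and sonication, then plated on blood agar. Counts are mean log10 CFU/cm2 from triplicate experiments.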

Experiment [8] deals with Staphylococcus epidermidis. Kind of experiment: Antimicrobial activity against Staphylococcus epidermidis Xen 43 biofilm assessed as log10 CFU/cm'2 in bacterial count. Put shortly:
as §2

Experiment [9] deals with Staphylococcus epidermidis. Kind of experiment: Antimicrobial activity against Staphylococcus epidermidis Xen 43 biofilm assessed as log10 CFU/cm'2 in bacterial count in presence of 2000 microamperes of electric current by bioelectric effect assay. Put shortly:
as §2

For experiment [10], the system named is Staphylococcus aureus. The experiment is described as follows: Antimicrobial activity against Staphylococcus aureus Xen 30 biofilm assessed as log10 CFU/cm'2 in bacterial count in presence of 2000 microamperes of electric current by bioelectric effect assay. Put shortly:
as §2

The test system of experiment [11] is Staphylococcus epidermidis. Kind of experiment: Antimicrobial activity against Staphylococcus epidermidis Xen 43 biofilm assessed as log10 CFU/cm'2 in bacterial count in presence of 200 microamperes of electric current by bioelectric effect assay. Put shortly:
as §2

Experiment [12] relates to Staphylococcus aureus. Kind of experiment: Antimicrobial activity against Staphylococcus aureus Xen 30 biofilm assessed as log10 CFU/cm'2 in bacterial count in presence of 20 microamperes of electric current by bioelectric effect assay. Put shortly: as §2
The test system of experiment [13] is Pseudomonas aeruginosa. The experiment is described as follows: Antimicrobial activity against Pseudomonas aeruginosa Xen 5 biofilm assessed as log10 CFU/cm'2 in bacterial count in presence of 200 microamperes of electric current by bioelectric effect assay. Put shortly: as §2

Turning to `CO/N=C(\C(=O)N[C@@H]1C(=O)N2C(C(=O)[O-])=C(C[N+]3(C)CCCC3)CS[C@H]12)c1csc(N)n1`, it took 2 µg/mL (≈ 4.16 µM) to inhibit growth in [1] (MIC). The log10cfu is 0.96 in experiment [2] and 1.43 in experiment [3].

For the compound `CCCCCCCCCC(=O)N[C@@H](Cc1c[nH]c2ccccc12)C(=O)N[C@H](CC(N)=O)C(=O)N[C@@H](CC(=O)O)C(=O)N[C@@H]1C(=O)NCC(=O)N[C@@H](CCCN)C(=O)N[C@@H](CC(=O)O)C(=O)N[C@H](C)C(=O)N[C@@H](CC(=O)O)C(=O)NCC(=O)N[C@H](CO)C(=O)N[C@@H]([C@H](C)CC(=O)O)C(=O)N[C@@H](CC(=O)c2ccccc2N)C(=O)O[C@@H]1C`, the MIC in [4] worked out at 1 µg/mL (≈ 0.617 µM); in experiment [5] it was 0.125 µg/mL (≈ 0.0771 µM). Also, the log10cfu is listed as 1.63 in [6], 1.94 in experiment [7], -0.38 in experiment [8] and 1.2 in experiment [9].

On to `O=C(O)c1cn(C2CC2)c2cc(N3CCNCC3)c(F)cc2c1=O` [CIPROFLOXACIN], for which the log10cfu in [2] is -0.63; in experiment [3], 1.86.

With `CC[C@H]1OC(=O)[C@H](C)[C@@H](O[C@H]2C[C@@](C)(OC)[C@@H](O)[C@H](C)O2)[C@H](C)[C@@H](O[C@@H]2O[C@H](C)C[C@H](N(C)C)[C@H]2O)[C@](C)(O)C[C@@H](C)C(=O)[C@H](C)[C@@H](O)[C@]1(C)O` [ERYTHROMYCIN], the values for the MIC in [4] and in [5] were 0.5 µg/mL (≈ 0.681 µM) and 0.125 µg/mL (≈ 0.17 µM), respectively. The log10cfu is -0.17 in [6], 0.27 in [10], 0.7 in experiment [8] and 2.04 in experiment [11].

The compound `CC(=O)NC[C@H]1CN(c2ccc(N3CCOCC3)c(F)c2)C(=O)O1` [LINEZOLID] showed an MIC in experiment [5] of 1 µg/mL (≈ 2.96 µM). The log10cfu in experiment [6] was 0.62; in experiment [10] it was 1.51; in [8], 0.22; in experiment [11] it was 0.63.

For `CN(C)c1ccc(O)c2c1C[C@H]1C[C@H]3[C@H](N(C)C)C(O)=C(C(N)=O)C(=O)[C@@]3(O)C(O)=C1C2=O` [MINOCYCLINE], the figures for the MIC in experiment [4] and in [5] were 4 µg/mL (≈ 8.74 µM) and 1 µg/mL (≈ 2.19 µM), respectively. The log10cfu is 0.7 in experiment [6], 2.04 in experiment [12], -0.18 in [8] and 3.32 in [11].

As to `COc1c(N2C[C@@H]3CCCN[C@@H]3C2)c(F)cc2c(=O)c(C(=O)O)cn(C3CC3)c12` [MOXIFLOXACIN], the MIC in experiment [4] was 2 µg/mL (≈ 4.98 µM); in experiment [5] it was at most 0.125 µg/mL. Further, the log10cfu was 1.33 in experiment [6], 2.1 in experiment [12], -0.41 in experiment [8] and 0.82 in [9].

For the compound `CO[C@H]1/C=C/O[C@@]2(C)Oc3c(C)c(O)c4c(O)c(c(/C=N/N5CCN(C)CC5)c(O)c4c3C2=O)NC(=O)/C(C)=C\C=C\[C@H](C)[C@H](O)[C@@H](C)[C@@H](O)[C@@H](C)[C@H](OC(C)=O)[C@@H]1C` [RIFAMPIN], the MIC in experiment [4] is 2 µg/mL (≈ 2.43 µM); in experiment [5], at most 0.125 µg/mL. The log10cfu in [6] came out at 0.86; in experiment [10], 1.78; in [8] it was 0.17; in [9] it was 2.5.

Take `NC[C@H]1O[C@H](O[C@H]2[C@H](O)[C@@H](O[C@H]3O[C@H](CO)[C@@H](O)[C@H](N)[C@H]3O)[C@H](N)C[C@@H]2N)[C@H](N)C[C@@H]1O` [TOBRAMYCIN]: the minimum inhibitory concentration (MIC) in experiment [1] worked out at 1 µg/mL (≈ 2.14 µM); in [4] it was 4 µg/mL (≈ 8.56 µM); in experiment [5], 0.25 µg/mL (≈ 0.535 µM). The log10cfu is listed as 1.69 in [2]; 2.48 in experiment [13]; 0.86 in [6]; 2 in [10]; 0.2 in experiment [8]; 3.08 in [9].

As for `CN[C@H](CC(C)C)C(=O)N[C@H]1C(=O)N[C@@H](CC(N)=O)C(=O)N[C@H]2C(=O)N[C@H]3C(=O)N[C@H](C(=O)N[C@H](C(=O)O)c4cc(O)cc(O)c4-c4cc3ccc4O)[C@H](O)c3ccc(c(Cl)c3)Oc3cc2cc(c3O[C@@H]2O[C@H](CO)[C@@H](O)[C@H](O)[C@H]2O[C@H]2C[C@](C)(N)[C@H](O)[C@H](C)O2)Oc2ccc(cc2Cl)[C@H]1O` [VANCOMYCIN], the log10cfu was -0.31 in experiment [6], 1.59 in [7], 0.7 in [8] and 2.09 in experiment [9].
